Assay results: PMC5131535 (ACS chemical neuroscience, 2016)
pIC50: −log10 of the molar value. Where “and” joins values, the source holds several entries; their conditions need not be identical. Equal values may be shown once. Read-outs that look alike come from different tables or passages of the source. Blank lines part the entries; values can stand above or below the compound they belong to.

What was measured:
[1] = target: Kir6.2/SUR1 (Homo sapiens, UniProt Q14654); assay: Tl+ flux selectivity assay, Kir6.2/SUR1; format: cell-based; settings: Thallium flux, Kir7.1 over Kir6.2/SUR1
Sequence of Kir6.2/SUR1 (Q14654 whole entry): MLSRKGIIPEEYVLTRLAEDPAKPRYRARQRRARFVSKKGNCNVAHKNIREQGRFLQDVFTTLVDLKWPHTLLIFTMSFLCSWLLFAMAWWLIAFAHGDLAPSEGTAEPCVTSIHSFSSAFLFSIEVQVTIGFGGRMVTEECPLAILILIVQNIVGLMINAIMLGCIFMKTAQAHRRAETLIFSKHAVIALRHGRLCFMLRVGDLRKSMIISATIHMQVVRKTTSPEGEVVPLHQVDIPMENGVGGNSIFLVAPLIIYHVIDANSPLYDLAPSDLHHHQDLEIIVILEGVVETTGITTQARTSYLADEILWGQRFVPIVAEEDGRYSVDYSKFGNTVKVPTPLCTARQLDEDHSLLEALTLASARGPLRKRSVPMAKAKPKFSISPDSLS
Sequence of Kir6.2/SUR1 (Q09428 whole entry partner): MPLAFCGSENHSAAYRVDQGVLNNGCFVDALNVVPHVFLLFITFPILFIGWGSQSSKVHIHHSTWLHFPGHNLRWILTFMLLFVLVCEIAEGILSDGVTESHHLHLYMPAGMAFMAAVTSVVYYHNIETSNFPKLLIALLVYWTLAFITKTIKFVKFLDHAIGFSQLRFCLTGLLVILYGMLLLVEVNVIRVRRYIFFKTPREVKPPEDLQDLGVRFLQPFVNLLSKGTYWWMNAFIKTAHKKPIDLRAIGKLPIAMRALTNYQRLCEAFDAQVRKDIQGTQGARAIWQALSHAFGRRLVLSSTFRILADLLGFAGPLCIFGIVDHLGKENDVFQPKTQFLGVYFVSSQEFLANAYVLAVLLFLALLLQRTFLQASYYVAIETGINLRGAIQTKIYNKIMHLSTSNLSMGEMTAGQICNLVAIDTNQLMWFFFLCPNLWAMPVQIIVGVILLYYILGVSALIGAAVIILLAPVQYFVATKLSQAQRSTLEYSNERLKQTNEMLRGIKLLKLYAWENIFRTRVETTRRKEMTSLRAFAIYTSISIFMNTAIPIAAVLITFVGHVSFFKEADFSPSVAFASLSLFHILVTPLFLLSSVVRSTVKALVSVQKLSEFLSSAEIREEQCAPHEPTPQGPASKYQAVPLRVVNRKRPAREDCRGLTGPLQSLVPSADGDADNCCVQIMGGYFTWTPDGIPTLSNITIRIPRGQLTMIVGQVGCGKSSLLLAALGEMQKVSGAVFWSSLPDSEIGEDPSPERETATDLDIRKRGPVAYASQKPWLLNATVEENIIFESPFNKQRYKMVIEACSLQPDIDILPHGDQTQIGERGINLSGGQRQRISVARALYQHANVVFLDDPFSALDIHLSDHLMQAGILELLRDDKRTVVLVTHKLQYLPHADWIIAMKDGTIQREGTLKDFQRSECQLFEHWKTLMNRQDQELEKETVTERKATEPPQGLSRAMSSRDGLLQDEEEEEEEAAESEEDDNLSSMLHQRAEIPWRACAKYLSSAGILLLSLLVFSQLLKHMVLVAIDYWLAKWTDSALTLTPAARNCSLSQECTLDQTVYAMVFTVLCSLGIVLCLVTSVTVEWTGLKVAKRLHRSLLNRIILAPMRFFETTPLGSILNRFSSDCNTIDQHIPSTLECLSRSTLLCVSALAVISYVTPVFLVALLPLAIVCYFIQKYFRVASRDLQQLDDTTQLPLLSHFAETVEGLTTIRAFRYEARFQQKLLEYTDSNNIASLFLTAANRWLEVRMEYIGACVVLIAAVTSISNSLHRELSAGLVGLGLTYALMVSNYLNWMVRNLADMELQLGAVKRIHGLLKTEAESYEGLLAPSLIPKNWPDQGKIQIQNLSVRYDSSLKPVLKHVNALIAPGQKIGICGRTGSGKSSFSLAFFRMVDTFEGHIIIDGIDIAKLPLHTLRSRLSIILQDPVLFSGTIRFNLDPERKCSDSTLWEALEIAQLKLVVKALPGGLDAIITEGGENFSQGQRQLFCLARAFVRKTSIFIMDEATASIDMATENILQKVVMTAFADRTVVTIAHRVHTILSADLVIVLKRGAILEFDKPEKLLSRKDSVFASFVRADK
Summary of the method: (§1)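 Tetracycline-inducible stable T-REx-HEK-293 lines, induced overnight with 1 µg/ml tetracycline in DMEM/10% dialyzed FBS. Cells loaded 1 hr with 1.2 µM Thallos-AM in HBSS/20 mM HEPES pH 7.3 with 0.01% Pluronic F-127. Baseline fluorescence (ex 470, em 540 nm) read at 1 Hz before adding stimulus buffer with 1.8 mM Tl₂SO₄. Traces normalized to first point and vehicle-subtracted; slope taken 5–20 s post-Tl⁺; IC50 by nonlinear regression of CRCs.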

[2] = test system: Kir1.1; assay: Tl+ flux selectivity assay, Kir1.1; format: cell-based; settings: Thallium flux, Kir7.1 over Kir1.1
Summary of the method: as §1

[3] = Protein binding in plasma; settings: mouse
[4] = target: T1, Kir2.2 (Homo sapiens, UniProt Q14500); assay: Tl+ flux selectivity assay, Kir2.2; format: cell-based; settings: Thallium flux, Kir7.1 over Kir2.2
T1 sequence (Q14500 1-433): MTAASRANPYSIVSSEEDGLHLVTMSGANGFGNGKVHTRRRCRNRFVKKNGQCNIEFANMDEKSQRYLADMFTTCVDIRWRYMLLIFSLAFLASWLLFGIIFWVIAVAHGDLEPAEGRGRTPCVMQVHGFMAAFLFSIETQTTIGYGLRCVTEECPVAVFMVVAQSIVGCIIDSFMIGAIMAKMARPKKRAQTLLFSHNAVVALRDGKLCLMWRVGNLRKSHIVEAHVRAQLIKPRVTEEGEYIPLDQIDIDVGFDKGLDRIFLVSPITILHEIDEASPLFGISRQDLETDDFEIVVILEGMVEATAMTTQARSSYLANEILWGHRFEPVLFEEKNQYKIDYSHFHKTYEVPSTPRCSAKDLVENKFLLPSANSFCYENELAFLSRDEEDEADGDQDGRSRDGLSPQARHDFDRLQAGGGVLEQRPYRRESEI

[5] = target: T2, Kir2.1 (Homo sapiens, UniProt P63252); assay: Tl+ flux selectivity assay, Kir2.1; format: cell-based; settings: Thallium flux, Kir7.1 over Kir2.1
T2 sequence (P63252 1-427): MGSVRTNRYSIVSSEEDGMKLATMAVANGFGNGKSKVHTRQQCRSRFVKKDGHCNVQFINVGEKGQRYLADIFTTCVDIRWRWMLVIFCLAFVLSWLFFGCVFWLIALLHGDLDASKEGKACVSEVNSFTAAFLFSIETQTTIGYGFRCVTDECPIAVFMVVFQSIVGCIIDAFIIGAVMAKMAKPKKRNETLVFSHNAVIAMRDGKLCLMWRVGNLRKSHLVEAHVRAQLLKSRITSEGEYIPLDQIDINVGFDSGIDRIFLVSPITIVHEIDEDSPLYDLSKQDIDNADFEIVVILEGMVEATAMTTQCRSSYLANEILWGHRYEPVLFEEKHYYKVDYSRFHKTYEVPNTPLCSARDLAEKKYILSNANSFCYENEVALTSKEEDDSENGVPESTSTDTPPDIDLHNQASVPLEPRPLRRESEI
Summary of the method: as §1

[6] = Protein binding in plasma; settings: rat
[7] = target: T3, Kir7.1-M125R (Homo sapiens, UniProt O60928, M125R); assay: Tl+ flux assay in T-REx-HEK293 cells expressing Kir7.1-M125R; format: cell-based
T3 sequence (O60928 1-360 M125R): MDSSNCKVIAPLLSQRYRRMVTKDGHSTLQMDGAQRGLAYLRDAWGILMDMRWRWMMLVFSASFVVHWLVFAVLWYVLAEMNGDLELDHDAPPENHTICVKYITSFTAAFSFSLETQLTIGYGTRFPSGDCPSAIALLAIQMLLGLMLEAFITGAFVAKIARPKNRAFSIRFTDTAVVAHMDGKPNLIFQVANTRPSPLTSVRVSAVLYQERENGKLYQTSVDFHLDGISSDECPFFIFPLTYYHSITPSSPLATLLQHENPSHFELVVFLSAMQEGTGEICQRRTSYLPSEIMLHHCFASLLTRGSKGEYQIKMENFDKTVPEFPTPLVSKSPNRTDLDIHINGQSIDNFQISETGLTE
Summary of the method: as §1

[8] = target: T4, Kir4.1 (Homo sapiens, UniProt P78508); assay: Tl+ flux selectivity assay, Kir4.1; format: cell-based; settings: Thallium flux, Kir7.1 over Kir4.1
T4 sequence (P78508 1-379): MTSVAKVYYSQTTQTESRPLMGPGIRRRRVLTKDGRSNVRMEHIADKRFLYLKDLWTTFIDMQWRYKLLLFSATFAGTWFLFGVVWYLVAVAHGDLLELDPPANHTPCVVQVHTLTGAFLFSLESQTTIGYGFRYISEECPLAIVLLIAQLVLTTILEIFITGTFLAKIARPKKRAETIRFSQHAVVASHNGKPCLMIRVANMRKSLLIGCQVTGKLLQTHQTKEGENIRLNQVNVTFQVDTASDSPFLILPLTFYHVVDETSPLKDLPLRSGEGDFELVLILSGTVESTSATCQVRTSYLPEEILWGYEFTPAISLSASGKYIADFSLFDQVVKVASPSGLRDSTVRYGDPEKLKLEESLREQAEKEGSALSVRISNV
Summary of the method: as §1

[9] = target: T5, Kir2.3 (Homo sapiens, UniProt P48050); assay: Tl+ flux selectivity assay, Kir2.3; format: cell-based; settings: Thallium flux, Kir7.1 over Kir2.3
T5 sequence (P48050 1-445): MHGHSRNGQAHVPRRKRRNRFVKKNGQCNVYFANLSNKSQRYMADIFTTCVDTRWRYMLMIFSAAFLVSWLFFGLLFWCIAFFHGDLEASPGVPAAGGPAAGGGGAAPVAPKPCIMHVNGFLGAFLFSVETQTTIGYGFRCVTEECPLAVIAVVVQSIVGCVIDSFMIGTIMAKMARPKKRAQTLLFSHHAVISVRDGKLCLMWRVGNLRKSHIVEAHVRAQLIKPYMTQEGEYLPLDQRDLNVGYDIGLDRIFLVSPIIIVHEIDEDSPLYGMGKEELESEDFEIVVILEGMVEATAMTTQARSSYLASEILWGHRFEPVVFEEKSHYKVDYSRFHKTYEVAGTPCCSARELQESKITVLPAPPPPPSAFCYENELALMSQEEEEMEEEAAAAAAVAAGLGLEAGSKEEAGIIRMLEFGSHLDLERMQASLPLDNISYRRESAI

[10] = target: T6, Kir7.1 (Homo sapiens, UniProt O60928, M125R); assay: Whole-cell patch clamp electrophysiology, Kir7.1; format: cell-based; settings: Kir7.1 IC50 (Patch clamp), -120 mV
T6 sequence (O60928 1-360 M125R): T3 sequence (O60928 1-360 M125R)
Summary of the method: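 Human Kir7.1 (WT or mutant) was transiently co-transfected with EGFP into HEK-293T cells, which were replated next day on poly-L-lysine coverslips. Whole-cell clamp used bath 5 mM KCl, pH 7.4, and pipette 135 mM KCl, pH 7.3. Cells were held at −75 mV, stepped 500 ms to −120 mV, then ramped to 120 mV, every 5 s. Increasing test-compound doses were superfused, then BaCl₂ block; current read at −120 mV; variable-slope Hill fit, mean of n = 5.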

[11] = Protein binding in plasma; settings: human
[12] = test system: ROMK; settings: read-out: ROMK IC50 EP, cited from earlier work
[13] = test system: ROMK; settings: read-out: ROMK IC50 Tl+; ref [16]; cited from earlier work
[14] = test system: Kir7.1; settings: read-out: Kir7.1 IC50 EP, cited from earlier work
[15] = target: T2, Kir2.1; settings: read-out: Kir2.1 IC50; at pH 8.0; ref [24]; cited from earlier work

- Kir Channel Selectivity (Fold) 6.2 [1]: 1 Fold
- fraction unbound [3]: 0.056
- Kir Channel Selectivity (Fold) 2.2 [4]: >18 Fold
- Kir Channel Selectivity (Fold) 2.1 [5]: >18 Fold
- fraction unbound [6]: 0.036
- pIC50 [7]: 5.77
- Kir Channel Selectivity (Fold) 4.1 [8]: >18 Fold
- Kir Channel Selectivity (Fold) 2.3 [9]: >18 Fold
- pIC50 [10]: 6.33
- fraction unbound [11]: 0.011
Structure (SMILES): CC(C)(C)OC(=O)NC1CCN(Cc2cc(Cl)c3cccnc3c2O)CC1 [Compound 11, tert-Butyl (1-((5-chloro-8-hydroxyquinolin-7-yl)methyl)piperidin-4-yl)carbamate]
- Kir Channel Selectivity (Fold) 1.1 [2]: >18 Fold

Structure (SMILES): O=[N+]([O-])c1ccc(CN2CCOCCOCCN(Cc3ccc([N+](=O)[O-])cc3)CCOCC2)cc1 [VU590]
- pIC50 ([12]; ref [16]): 6.62
- pIC50 [13]: 6.52
- pIC50 ([14]; ref [16]): ~5.10 and 5.10

Structure (SMILES): COc1ccc(CNCc2cccc3ccccc23)cc1 [ML133]
- pIC50 ([12]; ref [24]): < 3.52
- pIC50 [15]: 6.52
- pIC50 ([14]; ref [24]): 4.48
